Phagocyt inh: blocks phagocytosis by macrophages | J774A.1 macrophage IgG-bead phagocytosis, imaging | inhibition, % at 5 µM | 0.07% of 110,000 active;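 active = inhibition above the mean of the plate negative controls plus 5 SD, cut at about 13% in these data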;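 note: phagocytic index as fraction of beads internalized from green versus red external bead signal; plate controls were DMSO negative control for no effect and cytochalasin-D positive control for full effect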
HIV Rev-RRE inh: HIV Rev-RRE protein-RNA interaction inhibition. P05866. Rev peptide-RRE RNA binding, FRET. inhibition, % at 8 µM. 0.79% of 97,000 active. AID 704;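 active = inhibition above the screen-wide mean plus 3 SD, cut at about 35% in these data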;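 note: 0% = median DMSO wells and 100% = median Neomycin B control wells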
Target sequence (P05866 whole entry, looked up): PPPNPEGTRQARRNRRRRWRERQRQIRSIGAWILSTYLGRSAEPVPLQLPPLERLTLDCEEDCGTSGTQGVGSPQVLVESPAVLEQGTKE
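assay system = Cy5-tagged RRE RNA duplex with fluorescein-tagged Rev peptide | incubation = 5 + 15 min at 25 °C | also added = labelled Rev peptide | measure = % inhibition of FRET ratio versus controls | benchmarks = DMSO wells as 0% and neomycin B wells as 100% inhibition | measured by = FRET fluorescence readout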
Smad3 inh: blocks human Smad3 binding to FoxH1 peptide; P84022; TR-FRET Smad3/Dy647-FoxH1 peptide binding, europium anti-His; inhibition, % at 25 µM; 0.29% of 88,000 active; AID 630;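 active = compounds that reduce the energy-transfer binding signal between the protein and its labelled peptide by more than half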;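 note: 0% = Smad3 plus labelled peptide maximal FRET and 100% = peptide-only background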
Target sequence (P84022 whole entry, looked up): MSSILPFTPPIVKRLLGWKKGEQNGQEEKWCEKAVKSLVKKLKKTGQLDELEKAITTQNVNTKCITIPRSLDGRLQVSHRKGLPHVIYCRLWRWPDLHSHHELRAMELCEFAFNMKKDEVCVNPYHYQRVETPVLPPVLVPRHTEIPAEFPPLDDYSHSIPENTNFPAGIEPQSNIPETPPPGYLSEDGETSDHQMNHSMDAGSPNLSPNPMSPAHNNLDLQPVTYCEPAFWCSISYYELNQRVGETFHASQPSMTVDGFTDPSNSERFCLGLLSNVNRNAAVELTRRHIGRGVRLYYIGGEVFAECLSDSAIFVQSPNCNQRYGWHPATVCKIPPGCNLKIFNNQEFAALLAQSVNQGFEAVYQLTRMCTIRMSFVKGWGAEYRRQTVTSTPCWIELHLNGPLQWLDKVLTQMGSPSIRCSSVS
EphB4 antag: blocks human EphB4 binding to ephrin-B2; P54760; EphB4 LBD / TNYL-RAW-Alexa532 peptide, fluorescence polarization; inhibition, % at 7 µM; 0.15% of 97,000 active; AID 720;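 active = inhibition above the screen-wide mean inhibition plus 3 SD, cut at about 15% in these data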;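 note: 0% = DMSO wells and 100% = excess unlabeled TNYL-RAW peptide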
CD11b adhes inh: inhibitors of human CD11b/CD18 binding to fibrinogen. P05107+P11215. K562 CD11b/CD18 adhesion to fibrinogen, ATPlite luminescence; Mn2+ added to activate the integrin. inhibition, % at 10 µM. 0.54% of 93,000 active. AID 1497;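 active = primary inhibition of 50% or more at 10 µM, then 40% or more on retest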
CD11b adhes enh: increases human CD11b/CD18 adhesion to fibrinogen | 0.07% of 93,000 active | activation, % at 10 µM | P05107+P11215 | K562 CD11b/CD18 adhesion to fibrinogen, ATPlite luminescence;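 active = 10 µM primary screen giving 50% or more activity, confirmed by 40% or more on retest at that dose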
Active calls of the source: *; x = no result shown; [ ] = dose if it differs, or a comment. Compounds with a hit are over-represented: about 1.3% of the library has one in this group of screens.

SMILES	Phagocyt inh	HIV Rev-RRE inh	Smad3 inh	EphB4 antag	CD11b adhes inh	CD11b adhes enh
CCOCCCNc1ncnc2c1[nH]c1ccccc12	0.5	9.1	-4.0	-3.7	37.8	-5.6
COc1ccc(C[C@@H]2C(=O)N[C@H](C)C(=O)N(C)[C@@H]3Cc4ccc(cc4)Oc4cc(ccc4O)C[C@@H](C(=O)N[C@@H](C)C(=O)N[C@H](C)C(=O)N2C)N(C)C3=O)cc1	x	x	11.3	x	x	x
Oc1sc(C=Nc2ccccc2)c2ccccc12	-0.8	119.5*[fluorescence artefact?]	x	-1.4	-0.6	6.1
CC[C@H]1CN(C)[C@@H]2Cc3c([nH]c4ccccc34)C(=O)C[C@H]1[C@H]2C(=O)OC	x	x	1.2	x	x	x
COc1cc(/C=c2\s/c(=C(/C#N)C(=O)N3CCCC3)n(-c3ccccc3)c2=O)ccc1O	-0.5	46.0*	-1.6	-5.0	-0.7	8.0
COc1ccc(Nc2nnc(SCC(=O)/C=C3/N(C)c4ccccc4C3(C)C)s2)cc1	-6.4	x	x	x	x	x
CCCCNS(=O)(=O)c1ccc2nc(SCC(=O)Nc3sccc3C#N)[nH]c2c1	1.1	23.0	14.5	6.0	102.2*	-8.5
O=C(O)c1cc2c(cc1S(=O)(=O)O)[C@@H]1[C@@H]([C@H]3[C@H]2[C@]2(Cl)C(Cl)=C(Cl)[C@@]3(Cl)C2(Cl)Cl)[C@]2(Cl)C(Cl)=C(Cl)[C@@]1(Cl)C2(Cl)Cl	x	x	31.8	x	x	x
COc1cccc(S(=O)(=O)NCc2ccc(C(=O)Nc3ccc(Cl)cc3)cc2)c1	-2.9	x	x	x	30.1	-1.6
N#C/C(=C(/O)c1ccco1)c1nc2ccccc2s1	-2.9	3.5	x	5.9	52.2*	-8.5
CC(=O)Nc1ccc(SCC(=O)OCC(=O)NC(=O)NCc2ccco2)cc1	-0.6	6.9	-5.9	16.3*	-3.7	-3.9
O=S(=O)(Nc1nc2ccccc2nc1N1CCc2ccccc2C1)c1ccc(Cl)cc1	-5.9	x	x	x	x	x
CC1CCN(c2nc(-c3ccccc3O)nc3ccccc23)CC1	x	16.2	4.3	4.1	x	x
CN1CCc2nc(SCC(=O)Nc3cccc(F)c3)c(C#N)c(-c3cccs3)c2C1	x	55.8*	x	-2.8	x	x
Cc1ccc(-c2nc(N/N=C/c3ccccc3[N+](=O)[O-])c3ccccc3n2)cc1	x	-0.8	x	-3.4	x	x
OCCCc1nc2n(n1)C(c1cccs1)C=C(c1ccc(Br)cc1)N2 (centres undefined)	-0.2	135.1*[fluorescence artefact?]	12.0	3.9	-6.0	0.7
COC(=O)c1ccc(NC(=O)CN2CCN(c3cccc(Cl)c3)CC2)cc1	0.9	12.9	-1.8	16.8*	3.8	3.2
Cc1ccc(S(=O)(=O)N=Nc2c(O)[nH]c3cc(O)c(C(=O)O)cc23)cc1	x	x	15.6	x	x	x
COc1cccc(S(=O)(=O)NCc2ccc(C(=O)Nc3cccc(Cl)c3)cc2)c1	-2.2	10.9	x	-1.4	55.2*	1.2
c1ccc(-c2cn3nc(-c4ccccc4)c(-c4ccccc4)nc3n2)cc1	x	98.3*[fluorescence artefact?]	x	6.9	x	x
Brc1ccc(-c2nc(N/N=C/c3cccnc3)c3ccccc3n2)cc1	-0.3	5.1	6.2	-1.3	101.2*	-7.4
N#C/C(=C/c1ccc(N2CCCCCC2)o1)c1ccc(F)cc1	x	73.0*	-6.2	4.9	x	x
C[C@]1(O)CC[C@H]2[C@H]3CC=C4N5CCN=C5CC[C@@]4(C)[C@@H]3CC[C@@]21C	x	x	-10.2	x	x	x
CCSc1nnc(-c2sc3nnc(-c4ccccc4)c(-c4ccccc4)c3c2N)o1	x	117.0*[fluorescence artefact?]	x	3.2	x	x
N#C/C(=C/c1ccc(N2CCCCC2)o1)C(=O)Nc1ccc(Cl)cc1	-0.9	139.3*[fluorescence artefact?]	x	-6.3	-11.9	3.6
SMILES	Phagocyt inh	HIV Rev-RRE inh	Smad3 inh	EphB4 antag	CD11b adhes inh	CD11b adhes enh
Cc1c(C(=O)NC2CCCc3ccccc32)oc2ccc(S(=O)(=O)N3CCCC3)cc12 (centres undefined)	-1.6	-2.6	8.2	2.7	-5.3	-2.2
CCNc1ccc2noc3c2c1C(=O)c1ccccc1-3	x	138.2*[fluorescence artefact?]	3.7	95.4*[fluorescence artefact?]	x	x
CCn1nnc(NC(=O)COc2ccc(C3CCCCC3)cc2)n1	-1.4	6.2	-11.2	1.0	74.4*	-9.4
Cc1ccc(C(=O)NC2CCSC2=O)cc1 (centres undefined)	-1.9	5.9	53.8*[fluorescence artefact?]	5.7	-3.1	1.8
O=C1C=C(Nc2nc(C(=O)O)cc(=O)[nH]2)c2ccccc2C1=O	x	x	7.4	x	x	x
Nc1ccc(S(=O)(=O)Nc2ccccn2)cc1	x	x	-3.7	x	x	x
O=C1c2ccccc2-c2onc3ccc(NCc4ccco4)c1c23	-0.2	x	-13.3	x	9.4	-1.2
COC(=O)[C@@H]1C(O)[C@H](C(=O)OC)[C@@H](C)N(C)[C@H]1C (some centres undefined)	x	x	-4.1	x	x	x
Oc1sc(C=Nc2ccc(F)cc2)c2ccccc12	-0.2	109.4*[fluorescence artefact?]	x	-3.9	-10.7	-2.7
CCC(=NC(C)c1ccccc1)c1c(O)n(C)c(=O)n(C)c1=O (centres undefined)	x	1.2	-9.0	3.2	70.6*	-5.3
